Results on 6 compounds are retold here after ChEMBL document CHEMBL3352220, “Design, synthesis, anticancer activity and docking studies of novel 4-morpholino-7,8-dihydro-5H-thiopyrano[4,3-d]pyrimidine derivatives as mTOR inhibitors” (Bioorg Med Chem, 2014).

For test [1], the target named is T1, Serine/threonine-protein kinase mTOR (Homo sapiens, UniProt P42345). Description: Inhibition of mTOR kinase (unknown origin) after 1 hr by TR-FRET assay. Background: TR-FRET usually uses a lanthanide donor and a delayed reading to cut background.
Test [2] deals with Phosphatidylinositol 4,5-bisphosphate 3-kinase catalytic subunit alpha isoform (Homo sapiens) (UniProt P42336). Description: Inhibition of PI3K-alpha (unknown origin) using l-alpha-phosphatidylinositol as substrate at 10 uM after 60 mins by luminescence assay.
Sequence of Phosphatidylinositol 4,5-bisphosphate 3-kinase catalytic subunit alpha isoform (Homo sapiens) (P42336 whole entry, canonical isoform): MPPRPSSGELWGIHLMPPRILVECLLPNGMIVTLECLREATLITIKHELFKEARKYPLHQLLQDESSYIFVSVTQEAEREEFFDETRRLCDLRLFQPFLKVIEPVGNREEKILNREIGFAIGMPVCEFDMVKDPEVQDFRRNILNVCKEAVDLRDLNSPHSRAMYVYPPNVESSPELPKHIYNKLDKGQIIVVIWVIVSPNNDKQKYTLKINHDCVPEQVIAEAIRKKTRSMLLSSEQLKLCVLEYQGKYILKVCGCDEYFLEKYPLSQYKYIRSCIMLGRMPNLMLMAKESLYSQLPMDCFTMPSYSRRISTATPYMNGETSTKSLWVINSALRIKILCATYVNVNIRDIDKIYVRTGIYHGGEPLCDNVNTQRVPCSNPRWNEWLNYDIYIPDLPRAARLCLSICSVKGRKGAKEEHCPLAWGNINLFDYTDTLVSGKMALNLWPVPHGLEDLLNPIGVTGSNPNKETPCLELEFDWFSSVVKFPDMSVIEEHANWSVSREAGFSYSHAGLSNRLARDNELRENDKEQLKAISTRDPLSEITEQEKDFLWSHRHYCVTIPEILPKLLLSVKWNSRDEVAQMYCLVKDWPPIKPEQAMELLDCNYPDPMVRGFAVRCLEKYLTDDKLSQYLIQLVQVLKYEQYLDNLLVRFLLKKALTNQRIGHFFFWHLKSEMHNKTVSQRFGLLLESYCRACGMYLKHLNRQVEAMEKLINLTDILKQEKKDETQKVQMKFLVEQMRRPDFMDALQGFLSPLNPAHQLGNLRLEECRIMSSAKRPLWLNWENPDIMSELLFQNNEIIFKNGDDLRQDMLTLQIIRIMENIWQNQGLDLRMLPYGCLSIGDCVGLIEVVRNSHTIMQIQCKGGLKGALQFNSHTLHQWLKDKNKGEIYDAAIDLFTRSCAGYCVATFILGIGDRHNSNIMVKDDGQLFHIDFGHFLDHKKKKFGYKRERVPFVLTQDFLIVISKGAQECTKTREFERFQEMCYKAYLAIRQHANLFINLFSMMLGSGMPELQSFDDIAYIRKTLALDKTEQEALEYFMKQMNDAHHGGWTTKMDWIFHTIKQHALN
Test [3] is described as follows: Cytotoxicity against human PC3 cells after 72 hrs by MTT assay. It counts as functional, cell-based. Conditions: PC-3, 72 h. Put shortly:
(§1)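 Cells grown in MEM with 10% FBS; ~4 × 10³ cells/well plated and held 24 h at 37 °C, 5% CO2. Compounds added at indicated final concentrations for 72 h. MTT added, 4 h at 37 °C; formazan dissolved in DMSO, absorbance read at 492 nm against 630 nm reference. Tested three times per cell line; inhibition rates or IC50 averaged from two determinations.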
For orientation: Tetrazolium dyes change colour on reduction, which living cells bring about.

Test [4] can be described thus: Cytotoxicity against human H460 cells after 72 hrs by MTT assay. It counts as functional, cell-based. As to conditions: NCI-H460, 72 h. Put shortly:
as §1

Test [5] deals with T1, Serine/threonine-protein kinase mTOR. Kind of test: Selectivity ratio of BMCL-200908069-1 IC50 to compound IC50 for mTOR kinase (unknown origin).
Test [6] relates to PC-3. Description: Selectivity ratio of BMCL-200908069-1 IC50 to compound IC50 for human PC3 cells. It is filed as functional.
Test [7] in a line: Selectivity ratio of BMCL-200908069-1 IC50 to compound IC50 for human H460 cells. It is filed as functional.

The IC50 is the midpoint of a concentration-inhibition curve. Low values mean greater potency, high ones weaker potency. As usually defined, the inhibition is the change of the read-out against control, counted positive when it falls. Higher therefore signals a strong effect. Regarding `O=S1(=O)CCc2nc(N/N=C/c3cc(Br)c(O)c(Br)c3)nc(N3CCOCC3)c2C1`, the IC50 is 6930 nM in test [1] and > 20 µM in test [3]. For the same compound, in test [2], the inhibition stood at 24.9%.

`COc1cc(/C=N/Nc2nc(N3CCOCC3)nc(N3CCOCC3)n2)cc(OC)c1O`: the IC50 came to 1370 nM in test [1], 16.3 µM in test [3] and 9.52 µM in test [4].

As for `COc1cc(/C=N/Nc2nc3c(c(N4CCOCC4)n2)CSCC3)cc(OC)c1O`, the IC50 in test [1] stood at 800 nM; in test [3], 11.9 µM; in test [4], 7.43 µM. Further, the inhibition in test [2] was found to be 12%. Moreover, the results for the Ratio IC50 in test [5], in test [6] and in test [7] were 1.71, 1.37 and 1.28, respectively.

Regarding `COc1cc(/C=N/Nc2nc3c(c(N4CCOCC4)n2)CS(=O)(=O)CC3)cc(OC)c1O`, the IC50 was 2200 nM in test [1] and > 20 µM in test [3]. In test [2], this compound had an inhibition of 6.2%.

For the compound `Oc1c(Br)cc(/C=N/Nc2nc3c(c(N4CCOCC4)n2)CSCC3)cc1Br`, the IC50 is 2670 nM in test [1] and > 20 µM in test [3]. In test [2], this compound had an inhibition of 21.6%.

Turning to `Oc1ccc(/C=N/Nc2nc3c(c(N4CCOCC4)n2)CSCC3)cc1Br`, the IC50 in test [1] stood at 1940 nM; in test [3], 14.4 µM; in test [4] it was 10.8 µM. In test [2], the inhibition stood at 18.8%.
